Assay results from ChEMBL document CHEMBL3393037, “Design, synthesis, and biological evaluation of aminothiazole derivatives against the fungal pathogens Histoplasma capsulatum and Cryptococcus neoformans” (Bioorg Med Chem, 2015).
Converted amounts (≈) assume the structure as drawn.

Legend:
[1] = Antifungal activity against Histoplasma capsulatum G217B ATCC 26032 assessed as inhibition of visible growth after 5 days; type: functional
In short: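 Wild-type G217B yeasts kept in HMM at 37 °C under 5% CO2. Wells held 2×10^5 yeasts (hemocytometer count) with a two-fold dilution series from 40 to 0.078 µM, at 1% DMSO in the top dilution. Plates were agitated twice daily and growth followed by A595 over 5 days. MIC is the lowest concentration with no visible growth on visual inspection of the plates.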

[2] = Selectivity index, ratio of MIC50 for human HepG2 cells to MIC50 for Histoplasma capsulatum strain G217B ATCC 26032
Cryptococcus neoformans = experiment: Antifungal activity against Cryptococcus neoformans MATalpha serotype A strain H99 assessed as inhibition of visible growth after 5 days; type: functional; settings: MATalpha serotype A strain H99, 120 h
[3] = Cytotoxicity against human HepG2 cells after 72 hrs by crystal violet staining method; type: cell-based; settings: for CC50 at 72 h: read-out: MIC50
In short: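 HepG2 cells in MEM with 10% FBS and 2 mM L-glutamine were seeded at 1×10^4 per well and left to adhere overnight. Compound was added at 0.3 to 80 µM for 72 h. Cells were fixed in 3% paraformaldehyde, stained with 0.1% crystal violet, and the dye taken up in 10% acetic acid and read at A590. Values were normalised to DMSO-matched controls, in triplicate.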

[4] = Cytotoxicity against mouse P388D1 […] cells after 48 hrs by crystal violet staining method; type: cell-based; settings: P388D1, 48 h

## O=C(Nc1ncc(Cc2ccc3ccccc3c2)s1)C12CC3CC(CC(C3)C1)C2
[1]
  MIC: > 20 µM
  MIC50: > 10 µM

## O=C(Nc1ncc(Cc2ccccc2)s1)C1CCCCC1
[1]
  MIC: 5 µM (≈ 1.5 µg/mL)
  MIC50: 1.6 µM (≈ 0.481 µg/mL)
[2]
  Ratio: >21
Cryptococcus neoformans
  MIC: 5 µM (≈ 1.5 µg/mL)
  MIC50: 1.3 µM (≈ 0.391 µg/mL)
[3]
  CC50 at 72 h: > 40 µM

## O=C(Nc1nc(C23CC4CC(CC(C4)C2)C3)cs1)C1CCCCC1
[1]
  MIC: 5 µM (≈ 1.72 µg/mL)
  MIC50: 2.5 µM (≈ 0.861 µg/mL)
Cryptococcus neoformans
  MIC: > 20 µM
  MIC50: > 10 µM

## O=C(/C=C/C1CCCCC1)Nc1ncc(Cc2ccccc2)s1
[1]
  MIC: > 20 µM
  MIC50: > 10 µM

## O=C(Nc1ncc(CC2CCCCC2)s1)c1ccccc1
[1]
  MIC: 10 µM (≈ 3 µg/mL)
  MIC50: 4.6 µM (≈ 1.38 µg/mL)

## O=C(Nc1nc(C23CC4CC(CC(C4)C2)C3)cs1)c1ccccc1
[1]
  MIC: 10 µM (≈ 3.38 µg/mL)
  MIC50: 3.1 µM (≈ 1.05 µg/mL)
Cryptococcus neoformans
  MIC: 20 µM (≈ 6.77 µg/mL)
  MIC50: 8.3 µM (≈ 2.81 µg/mL)

## O=C(Nc1ncc(Cc2ccccc2)s1)N1CCCC1
[1]
  MIC: > 20 µM
  MIC50: > 10 µM

## O=C(CCC1CCCCC1)Nc1ncc(CCc2ccccc2)s1
[1]
  MIC: 2.5 µM (≈ 0.856 µg/mL)
  MIC50: 0.7 µM (≈ 0.24 µg/mL)
[2]
  Ratio: >50
Cryptococcus neoformans
  MIC: > 20 µM
  MIC50: > 10 µM
[3]
  CC50 at 72 h: > 40 µM

## COc1ccc(Cc2cnc(NC(=O)/C=C/c3ccco3)s2)cc1
[1]
  MIC: > 20 µM
  MIC50: > 10 µM

## O=C(Nc1ncc(Cc2cccc3ccccc23)s1)C1CCCCC1
[1]
  MIC: 0.6 µM (≈ 0.21 µg/mL)
  MIC50: 0.4 µM (≈ 0.14 µg/mL)
[2]
  Ratio: 97
[4]
  IC50: 54 µM
Cryptococcus neoformans
  MIC: 0.6 µM (≈ 0.21 µg/mL)
  MIC50: 0.4 µM (≈ 0.14 µg/mL)
[3]
  CC50 at 72 h: 39 µM

## O=C(Nc1ncc(Cc2cccc3ccccc23)s1)c1ccccc1
[1]
  MIC: > 20 µM
  MIC50: > 10 µM

## O=C(Nc1ncc(CCc2ccccc2)s1)C1CCCC1
[1]
  MIC: 2.5 µM (≈ 0.751 µg/mL)
  MIC50: 0.9 µM (≈ 0.27 µg/mL)
Cryptococcus neoformans
  MIC: 5 µM (≈ 1.5 µg/mL)
  MIC50: 2.7 µM (≈ 0.811 µg/mL)

## Cc1cccc(Cc2cnc(NC(=O)C3CCC3)s2)c1
[1]
  MIC50: 2.5 µM (≈ 0.716 µg/mL)
[3]; read-out: MIC
  MCC at 72 h: 20 µM

## O=C(CCC1CCCCC1)Nc1ncc(Cc2ccc3ccccc3c2)s1
[1]
  MIC: > 20 µM
  MIC50: > 10 µM

## O=C(Nc1ncc(Cc2ccccc2)s1)C1CCOCC1
[1]
  MIC: > 20 µM
  MIC50: > 10 µM

## O=C(CC1CCCCC1)Nc1ncc(Cc2cccc3ccccc23)s1
[1]
  MIC: 0.6 µM (≈ 0.219 µg/mL)
  MIC50: 0.4 µM (≈ 0.146 µg/mL)
[2]
  Ratio: 92
Cryptococcus neoformans
  MIC: > 20 µM
  MIC50: > 10 µM
[3]
  CC50 at 72 h: 37 µM

## CC(C)(C)OC(=O)Nc1ncc(C(O)c2ccccc2)s1 (stereo not drawn)
[1]
  MIC: > 20 µM
  MIC50: > 10 µM

## O=C(Nc1ncc(Cc2ccc(F)cc2)s1)C1CCCCC1
[1]
  MIC: 20 µM (≈ 6.37 µg/mL)
  MIC50: 4.4 µM (≈ 1.4 µg/mL)

## O=C(Nc1ncc(Cc2ccccc2)s1)c1ccccc1
[1]
  MIC: > 20 µM
  MIC50: > 10 µM

## O=C(CCC1CCCCC1)Nc1ncc(Cc2ccccc2F)s1
[1]
  MIC: 2.5 µM (≈ 0.866 µg/mL)
  MIC50: 1 µM (≈ 0.346 µg/mL)
Cryptococcus neoformans
  MIC: > 20 µM
  MIC50: > 10 µM

## O=C(CCC1CCCCC1)Nc1nc(C23CC4CC(CC(C4)C2)C3)cs1
[1]
  MIC: 20 µM (≈ 7.45 µg/mL)
  MIC50: 5.2 µM (≈ 1.94 µg/mL)

## O=C(CCC1CCCCC1)Nc1ncc(Cc2cccc(C(F)(F)F)c2)s1
[1]
  MIC: > 20 µM
  MIC50: > 10 µM

## CN1CCC(C(=O)Nc2ncc(Cc3ccccc3)s2)CC1
[1]
  MIC: > 20 µM
  MIC50: > 10 µM

## O=C(CCC1CCCCC1)Nc1nc(-c2ccccc2)cs1
[1]
  MIC: > 20 µM
  MIC50: > 10 µM

## O=C(Nc1ncc(Cc2cccc3ccccc23)s1)C(F)(F)F
[1]
  MIC: > 20 µM
  MIC50: > 10 µM

## O=C(Nc1nc(C23CC4CC(CC(C4)C2)C3)cs1)C1CCCC1
[1]
  MIC: 20 µM (≈ 6.61 µg/mL)
  MIC50: 7.4 µM (≈ 2.45 µg/mL)

## O=C(Nc1ncc(Cc2ccccc2)s1)N1CCOCC1
[1]
  MIC: > 20 µM
  MIC50: > 10 µM

## O=C(CC1CCCCC1)Nc1ncc(Cc2ccccc2)s1
[1]
  MIC: 2.5 µM (≈ 0.786 µg/mL)
  MIC50: 0.7 µM (≈ 0.22 µg/mL)
[2]
  Ratio: >44
Cryptococcus neoformans
  MIC: > 20 µM
  MIC50: > 10 µM
[3]
  CC50 at 72 h: > 40 µM

## O=C(CC1CCCCC1)Nc1nc(C23CC4CC(CC(C4)C2)C3)cs1
[1]
  MIC: > 20 µM
  MIC50: > 10 µM

## O=C(CCC1CCCCC1)Nc1ncc(Cc2ccccc2Cl)s1
[1]
  MIC: 2.5 µM (≈ 0.907 µg/mL)
  MIC50: 0.9 µM (≈ 0.327 µg/mL)
Cryptococcus neoformans
  MIC: > 20 µM
  MIC50: > 10 µM

## O=C(CCC1CCCCC1)Nc1ncc(Cc2cccc(Cl)c2)s1
[1]
  MIC: 2.5 µM (≈ 0.907 µg/mL)
  MIC50: 1.1 µM (≈ 0.399 µg/mL)
[2]
  Ratio: 65
Cryptococcus neoformans
  MIC: > 20 µM
  MIC50: > 10 µM
[3]
  CC50 at 72 h: 39 µM

## O=C(CCC1CCCCC1)Nc1nnc(Cc2ccccc2)s1
[1]
  MIC: > 20 µM
  MIC50: > 10 µM

## O=C(Nc1ncc(CC2CCCCC2)s1)C12CC3CC(CC(C3)C1)C2
[1]
  MIC: > 20 µM
  MIC50: > 10 µM

## O=C(Nc1nc(-c2ccccc2)cs1)C1CCCC1
[1]
  MIC: > 20 µM
  MIC50: > 10 µM
